Assay results as given in ChEMBL document CHEMBL4350999, “Enhanced tumor retention of NTSR1-targeted agents by employing a hydrophilic cysteine cathepsin inhibitor” (Eur J Med Chem, 2019).
Calls of active or inactive are those of the source. No cut-off for these calls is given here.

What was measured:
[1] = target: T1, Cathepsin B (Homo sapiens, UniProt P07858); assay: Inhibition of human liver cathepsin B assessed as pseudo Michaelis-Menten constant at 10 nM using varying levels of Z-Arg-Arg-AMC as substrate measured every 5 mins for 1 hr by fluorescence assay
[2] = target: T1, Cathepsin B; assay: Inhibition of human liver cathepsin B assessed as inhibition constant using Z-Arg-Arg-AMC as substrate measured every 5 mins for 1 hr by fluorescence assay
[3] = target: T1, Cathepsin B; assay: Inhibition of human liver cathepsin B assessed as second order rate constant using Z-Arg-Arg-AMC as substrate measured every 5 mins for 1 hr by fluorescence assay
Procedure, shortened: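 Human liver cathepsin B, 2 nM final, in 0.1 M phosphate pH 5.8 (1 mM EDTA, 2.7 mM DTT, 0.03% Brij35). Enzyme mixed with conjugate (1–500 nM final), then Z-Arg-Arg-AMC added (800 μM final); 37 °C. […] Biological triplicate.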

Structure (SMILES): CC(C)C[C@H](NC(=O)CCC(=O)O)C(=O)N[C@@H](CCCNC(=N)N)C(=O)NCCN=[N+]=[N-]
- K [1]: 185 µM
- inhibition [2]: inactive
- inhibition [3]: inactive
